# Rpn11 inh: blocks the human proteasome subunit Rpn11; O00487; 360,000 compounds, 0.59% hits; inhibition, % at 20 µM; human 26S proteasome, Ub4-pepOG fluorescence polarization; 20S core pre-blocked with epoxomicin;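 active means inhibition at 20 µM, scaled to each plate's controls, above about 33%, limit read from the data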
# Target sequence (O00487 whole entry, looked up): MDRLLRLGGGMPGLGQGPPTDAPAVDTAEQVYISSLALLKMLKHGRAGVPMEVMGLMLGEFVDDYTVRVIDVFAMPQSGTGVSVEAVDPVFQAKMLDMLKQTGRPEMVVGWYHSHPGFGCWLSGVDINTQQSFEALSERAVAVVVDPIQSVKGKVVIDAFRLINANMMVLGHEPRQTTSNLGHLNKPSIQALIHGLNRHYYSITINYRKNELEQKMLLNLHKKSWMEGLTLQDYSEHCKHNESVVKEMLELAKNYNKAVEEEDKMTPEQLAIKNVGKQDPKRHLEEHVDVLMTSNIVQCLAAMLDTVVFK
# TPT1 inhibitor: C. albicans TPT1 enzyme inhibition | recombinant caTPT1, FP RNA substrate dephosphorylation | inhibition, % at 5 µM | 300,000 compounds, 0.81% hits;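 active means inhibition above the mean of all tested compounds plus 3 SD, set per screening campaign, cut at about 24% in these data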;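 further: plate controls were DMSO alone for no effect and ferristatin control at 100 nM for full effect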
# HNF4A DNA FP: change in binding of human HNF4 alpha to DNA; HNF4a-FITC DNA binding, fluorescence polarization, 1 h; 360,000 compounds, 0.3% hits; P41235; activity change, % at 10 µM; in the data active means activity change above about 30%, passing the limit was not always enough
# CSN inh: inhibitors of human CSN-mediated cullin deneddylation; inhibition, % at 12.5 µM; Purified CSN, SCF-Nedd8-OG deneddylation, fluorescence polarization; 360,000 compounds, 0.38% hits;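 active means pattern-corrected inhibition above about 35%, with an unprinted fluorescence ratio check between 0.5 and 1.5, limit read from the data, passing the limit was not always enough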;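 further: 0% = enzyme with substrate and 100% = substrate without enzyme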
# Target sequence (Q92905 whole entry, looked up, one chain of several): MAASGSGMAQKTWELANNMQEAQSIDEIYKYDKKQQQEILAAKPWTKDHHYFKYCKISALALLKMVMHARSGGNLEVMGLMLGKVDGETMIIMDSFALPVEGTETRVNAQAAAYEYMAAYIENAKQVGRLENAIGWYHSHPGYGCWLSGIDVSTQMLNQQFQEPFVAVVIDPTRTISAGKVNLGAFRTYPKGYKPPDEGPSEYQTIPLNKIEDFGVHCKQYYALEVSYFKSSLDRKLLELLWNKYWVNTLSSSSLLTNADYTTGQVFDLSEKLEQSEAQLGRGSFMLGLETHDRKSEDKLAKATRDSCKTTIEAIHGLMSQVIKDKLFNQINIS
#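 Test system: purified human Csn5 enzyme expressed in HEK293T cells. Amount: 0.24 nM enzyme. Reagent: SCFSkp2-Nedd8OG substrate at 10 nM final. Schedule: 90 min incubation of compound, enzyme and substrate at room temperature. Detection: fluorescence polarization. Read-out: % inhibition of substrate cleavage by Csn5.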
# Myeloid diff MLP: compounds promoting myeloid differentiation; calls only at 10 µM; 360,000 compounds, 1% hits; ER-HoxA9 myeloid progenitors, lysozyme-GFP differentiation, flow cytometry; AID 624256;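 active means normalized GFP-positive differentiation at or above the plate's own cutoff, the solvent-only control mean plus 3 SD; inconclusive means no clear call, values can overlap the other calls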;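 further: cells exposed to compound for four days before flow analysis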
# Myeloid diff: promotes myeloid progenitor differentiation. ER-HoxA9 myeloid progenitors, GFP/Mac1 double-positive flow. shares compounds with Myeloid diff MLP. AID 651706. calls only. 2,300 compounds, 2% hits;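 active means share of green or green-and-red cells above 9 and 9% in run 1 or 4 and 3% in run 2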
# GFP autofluor: compound fluorescence in myeloid differentiation counter-screen; fluorescence response, % (no concentration beside the values); 2,300 compounds, 7.4% hits; shares compounds with Myeloid diff MLP; ER-HoxA9 myeloid progenitors, no estrogen, GFP autofluorescence flow cytometry; vehicle wells 0%, positive control 100%;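 active means over 5% cells positive for green fluorescent reporter, or over 2% positive for both it and APC stain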;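 further: range taken on the double positive population between DMSO and positive control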
# * marks the source's active call; other numbers are inactive results; i = inactive; ? = inconclusive; · = not tested or not shown; + = active, no number; ! = not active in a repeat. Sampled rows, rich in hits. Any-hit rate of the full collection: about 2.3%.
SMILES,Rpn11 inh,TPT1 inhibitor,HNF4A DNA FP,CSN inh,Myeloid diff MLP,Myeloid diff,GFP autofluor
COCCN(C(=O)c1ccc(OC2CCN(S(=O)(=O)N(C)C)CC2)cc1)C(C)C,-0.8,-0.6,0.4,2.8,i,·,·
Cc1cc(C)c(S(=O)(=O)NC2CC(C)(C)NC(C)(C)C2)cc1C,2.5,-1.1,1.4,0.6,+,i,0.0
CC1=C(C(=O)OCc2ccc3c(c2)OCO3)C(c2ccc(F)cc2)NC(=O)N1 (stereo not drawn),4.4,-2.8,-2.5,-3.2,+,i,0.0
CCOc1ccc(NC(=O)COC(=O)Cn2nc(C)c([N+](=O)[O-])c2C)cc1OCC,4.5,·,4.0,2.5,+,i,0.0
COc1ccc(Br)cc1CN(C)C(=O)C1=CC=CN2CCS(=O)(=O)N=C12,1.7,·,1.8,1.8,i,i,0.0
Cc1n[nH]c(=O)c2c(NC(=O)CSc3nc4ccccc4c(=O)n3CCCO)oc(C)c12,-3.3,0.8,-4.3,0.2,i,·,·
O=C(O)c1ccc(-c2nc(-c3ccccc3)c(-c3ccccc3)[nH]2)cc1,4.6,-1.5,-0.2,-3.9,i,·,·
COc1cccc(Nc2nc(N)nc(-c3oc4ccccc4c3C)n2)c1,2.9,-0.9,-2.1,-1.8,i,·,·
O=C1CCC/C=C/C[C@@H](CC(=O)N(CCO)Cc2ccccc2)C(=O)NC[C@@H](c2ccccc2)O1,-5.9,·,-2.7,-4.9,i,i,0.4
CN(C(=O)c1cc2sccc2n1C)C1CCCCC1,-0.1,-0.6,3.2,0.9,+,i,0.3
O=C(O)C(Cc1ccccc1)N1C(=O)/C(=C/c2cccnc2)SC1=S (stereo not drawn),-44.7,2.8,7.5,2.8,i,·,·
CCOc1ccc(N2C(=O)CS/C2=N/NC(=O)COc2ccc3ccccc3c2)cc1,4.1,-1.0,-4.9,1.6,i,i,0.9
COC(=O)Cc1ccc(NC(=O)c2ccc(Br)o2)cc1,3.6,-1.5,32.4,-2.5,i,·,·
CCOC(=O)[C@]12CCC=C1N(Cc1ccccc1)C(=O)[C@H](CC(=O)NCc1cccs1)C2,·,·,3.8,-4.1,i,·,·
CC1CCCC(NS(=O)(=O)c2cc3c(cc2Cl)NC(=O)CO3)C1C (stereo not drawn),8.3,0.3,8.1,-1.5,i,·,·
COCCN(C(=O)CSc1nnc(-c2cccc(OC)c2)n1C)c1c(N)n(Cc2ccccc2)c(=O)[nH]c1=O,-4.4,2.8,0.8,-3.7,i,·,·
COc1ccc(C(=O)Nc2cccc(-c3cc4ccccc4oc3=O)c2)cc1[N+](=O)[O-],1.3,4.2,2.4,0.7,?,·,·
CC(=O)c1ccc(N2Cc3ccccc3/C2=N\C(=O)Nc2ccc(Cl)cc2)cc1,1.8,3.7,-2.3,6.1,i,i,0.4
Clc1ccc2nc(-c3ccc4c(c3)OCO4)cn2c1,-1.1,-1.1,1.6,3.0,i,i,0.0
Brc1ccc(-c2csc3[n+]2CCCCC3)cc1,-3.1,4.3,0.5,-3.9,+,+,0.0
COc1ccc(NC(=O)CN(C)S(=O)(=O)c2ccccc2)cc1,3.1,-1.1,-2.5,0.5,i,·,·
Cc1cc(SCC(=O)OCC(=O)c2c(N)n(C)c(=O)n(C)c2=O)c(C)cc1Br,-4.9,0.8,3.8,-6.8,i,·,·
CCOC(=O)C1(C)CCCN(C(=O)c2ccc(OC)c(OC)c2)C1 (stereo not drawn),-7.8,·,-1.0,-2.0,i,·,·
COc1cccc(-c2csc(N3CCN(CC(=O)NNC(=O)c4ccc(Cl)cc4)CC3)n2)c1,2.1,2.9,1.1,4.0,i,i,0.0
CC(=O)c1cc2c(cc1NC(=O)CN1CCOCC1)OCO2,1.4,1.7,4.1,-3.2,+,i,0.0
SMILES,Rpn11 inh,TPT1 inhibitor,HNF4A DNA FP,CSN inh,Myeloid diff MLP,Myeloid diff,GFP autofluor
CSCC[C@H](NC(=O)Cc1c(C)c2c(cc(C)c3c(C)coc32)oc1=O)C(=O)O,0.5,·,-3.8,-1.3,i,·,·
COc1ccc(C(=O)NCCCc2nc3ccccc3n2Cc2ccccc2C)cc1OC,-3.6,1.4,-2.6,-9.0,+,i,0.6
Cc1ccccc1S(=O)(=O)NC(=O)C1(C)CCN1C(=O)COc1ccc(Cl)cc1 (stereo not drawn),-5.0,·,7.3,2.8,i,·,·
CCOc1ccc(N(CC(=O)Nc2ccccc2Cl)S(C)(=O)=O)cc1,9.8,-2.3,-3.6,1.1,i,·,·
CC1Nc2ncnc(N3CCc4ccccc4C3)c2N(Cc2ccc(Br)cc2)C1=O (stereo not drawn),29.1,11.0,17.6,16.1,+!,i,0.0
CCn1cc(C(=O)NN)c(=O)c2cc(F)c(NC3CCCCC3)cc21,-2.1,·,-1.8,1.2,i,i,0.6
COc1cccc(-c2nnc(SCC3CNC(=O)O3)n2-c2ccc(Cl)cc2)c1 (stereo not drawn),-0.1,-0.4,1.4,-6.4,i,·,·
COc1ccc(C(=O)C[n+]2ccc3c(c2)nnn3-c2ccccc2)cc1,·,15.8,3.1,4.5,+,i,0.0
Cc1ccc(S(=O)(=O)CCSc2nc(C)cc(C)c2C#N)cc1,-8.0,-0.2,0.6,2.3,+,i,0.0
N#Cc1ccc(Oc2nc(C(N)=O)cc(-c3ccccc3)n2)cc1,-4.2,2.1,2.0,-2.8,i,·,·
CC(C)OC(=O)CSc1nnc(CNc2ccc(Cl)cc2)n1C,3.4,-7.3,-0.2,-7.2,i,·,·
Cc1cccc(-n2c(CNC(=O)COc3ccccc3)nnc2SCC(=O)Nc2nccs2)c1,-3.1,-5.0,-1.1,3.2,i,i,5.4*
Cc1ccc(S(=O)(=O)NC(=O)C2(C)CCN2C(=O)Cc2ccc(Cl)cc2Cl)nc1 (stereo not drawn),-1.6,·,1.3,1.8,i,·,·
COC(=O)[C@H](CCSC)NC(=O)N1CCN(c2cccc(C(F)(F)F)c2)CC1,3.7,0.6,0.1,4.6,i,i,0.0
Cc1cc(Cl)ccc1OCC(=O)Nc1cccc(S(=O)(=O)NC2=NCCCCC2)c1,-2.7,3.2,3.2,0.9,+,i,0.8
C=CCNC(=O)c1ccc(N(CC=C)S(C)(=O)=O)cc1,-0.2,-3.0,1.3,5.0,+,i,0.0
Fc1ccc2nc(C3CCCCN3Cc3nc(CC4CC4)no3)[nH]c2c1 (stereo not drawn),-3.4,-0.2,2.2,-0.1,i,i,0.2
CN1/C(=C\C=N\NC(=O)c2cccnc2)C(C)(C)c2ccccc21,3.7,0.1,4.0,-2.2,i,·,·
